From ChEMBL document CHEMBL1132587, “Synthesis and serotonergic activity of 3-[2-(pyrrolidin-1-yl)ethyl]indoles: potent agonists for the h5-HT1D receptor with high selectivity over the h5-HT1B receptor” (J Med Chem, 1999) come the findings set out here.

Experiment [1] deals with T1, 5-hydroxytryptamine receptor 1D (Homo sapiens, UniProt P28221). The experiment can be described thus: Displacement of [3H]5-HT binding from the cloned human 5-hydroxytryptamine 1D receptor stably expressed in CHO cells. The class given is cell-based. A general note: In a radioligand displacement assay an active substance lowers the binding of a labelled ligand.
Experiment [2] concerns the target T2, 5-hydroxytryptamine receptor 1B (Homo sapiens, UniProt P28222). The experiment can be described thus: Displacement of [3H]5-HT binding from the cloned human 5-hydroxytryptamine 1B receptor stably expressed in CHO cells. The class given is cell-based.
Experiment [3] concerns the target T1, 5-hydroxytryptamine receptor 1D. Nature of the experiment: Stimulation of [35S]GTP-gamma-S, binding in CHO cells expressing the 5-hydroxytryptamine 1D receptor. In kind it is functional, cell-based. For orientation: GTPγS resists hydrolysis and so accumulates on activated G proteins.
For experiment [4], the target named is T3, 5-hydroxytryptamine receptor 1A (Homo sapiens, UniProt P08908).
T3 sequence (P08908 whole entry): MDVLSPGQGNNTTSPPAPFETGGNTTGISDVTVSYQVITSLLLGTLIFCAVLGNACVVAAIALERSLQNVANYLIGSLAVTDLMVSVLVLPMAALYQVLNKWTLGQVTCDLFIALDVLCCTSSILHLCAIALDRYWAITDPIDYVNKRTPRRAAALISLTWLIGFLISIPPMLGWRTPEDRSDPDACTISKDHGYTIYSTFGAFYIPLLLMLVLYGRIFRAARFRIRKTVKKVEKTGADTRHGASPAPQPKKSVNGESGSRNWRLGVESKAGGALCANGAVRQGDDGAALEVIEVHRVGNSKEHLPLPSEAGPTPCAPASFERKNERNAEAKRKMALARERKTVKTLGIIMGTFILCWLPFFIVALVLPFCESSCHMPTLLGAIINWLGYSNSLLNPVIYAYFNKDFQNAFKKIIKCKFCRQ
Nature of the experiment: Affinity of compound towards 5-hydroxytryptamine 1A receptor was evaluated using radioligand binding technique.

Experiment [5] relates to Rattus norvegicus. The experiment can be described thus: Hepatic portal vein plasma concentration after oral administration. In kind it is functional, organism-based. Summed up:
(§1)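 Fasted (≥12 h) rats, ~300 g, given 3 mg/kg orally in aqueous formulation (5 mL/kg); four rats per time point, isoflurane anaesthesia, hepatic portal vein blood at 0.5 or 2 h; plasma extracted (liquid-liquid or solid-phase) and analysed by reversed-phase HPLC with UV or fluorescence detection.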

For experiment [6], the target named is 5-hydroxytryptamine receptor 2A (Rattus norvegicus) (UniProt P14842). The experiment can be described thus: Affinity of compound towards rat 5-hydroxytryptamine 2A receptor was evaluated using radioligand binding technique.
Experiment [7] concerns the target T2, 5-hydroxytryptamine receptor 1B. Nature of the experiment: Affinity of compound towards 5-hydroxytryptamine 1B receptor was evaluated using radioligand binding technique.
In experiment [8] the target is T1, 5-hydroxytryptamine receptor 1D. Nature of the experiment: Affinity of compound towards 5-hydroxytryptamine 1D receptor was evaluated using radioligand binding technique.
The test system of experiment [9] is Rattus norvegicus. Nature of the experiment: Hepatic portal vein plasma concentration after administration. The class given is functional, organism-based. Summed up: as §1

Where “and” joins values, the source holds several entries; their conditions need not be identical. Identical values can stand only once.

5-hydroxytryptamine receptor 2A (Rattus norvegicus), sequence (P14842 whole entry, looked up): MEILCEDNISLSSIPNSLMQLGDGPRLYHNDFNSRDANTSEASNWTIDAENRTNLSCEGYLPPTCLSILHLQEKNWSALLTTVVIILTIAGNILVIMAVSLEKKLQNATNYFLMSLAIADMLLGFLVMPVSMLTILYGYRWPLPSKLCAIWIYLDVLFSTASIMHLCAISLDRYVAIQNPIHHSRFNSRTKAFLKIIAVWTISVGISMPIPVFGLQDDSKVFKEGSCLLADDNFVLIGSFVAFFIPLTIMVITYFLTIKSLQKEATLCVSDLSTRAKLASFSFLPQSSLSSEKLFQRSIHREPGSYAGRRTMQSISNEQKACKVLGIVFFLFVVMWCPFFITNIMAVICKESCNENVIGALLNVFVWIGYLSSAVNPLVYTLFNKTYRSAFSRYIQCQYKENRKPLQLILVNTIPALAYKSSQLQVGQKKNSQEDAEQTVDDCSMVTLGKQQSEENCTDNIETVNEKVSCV
T1 sequence (P28221 whole entry): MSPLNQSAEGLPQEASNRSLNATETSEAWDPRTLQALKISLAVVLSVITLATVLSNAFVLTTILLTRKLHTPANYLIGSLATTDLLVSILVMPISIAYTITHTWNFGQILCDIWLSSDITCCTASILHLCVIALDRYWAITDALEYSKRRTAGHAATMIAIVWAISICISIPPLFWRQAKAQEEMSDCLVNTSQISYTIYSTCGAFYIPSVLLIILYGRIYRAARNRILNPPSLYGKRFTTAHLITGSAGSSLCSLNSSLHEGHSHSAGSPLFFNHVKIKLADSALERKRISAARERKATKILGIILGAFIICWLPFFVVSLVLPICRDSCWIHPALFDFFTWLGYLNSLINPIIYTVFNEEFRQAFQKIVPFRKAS
T2 sequence (P28222 whole entry): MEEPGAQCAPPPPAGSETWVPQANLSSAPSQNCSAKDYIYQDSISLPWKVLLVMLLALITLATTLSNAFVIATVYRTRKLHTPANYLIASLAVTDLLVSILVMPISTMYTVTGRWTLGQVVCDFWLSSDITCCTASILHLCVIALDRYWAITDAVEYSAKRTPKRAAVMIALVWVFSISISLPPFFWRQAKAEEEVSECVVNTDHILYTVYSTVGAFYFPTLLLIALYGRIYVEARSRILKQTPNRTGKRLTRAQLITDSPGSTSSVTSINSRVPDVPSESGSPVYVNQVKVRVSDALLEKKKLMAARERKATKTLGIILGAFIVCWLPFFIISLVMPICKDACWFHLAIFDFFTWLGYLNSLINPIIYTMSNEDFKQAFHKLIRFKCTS

As for `C[C@@H](c1ccccc1)N(C)C[C@@H]1CCN(CCc2c[nH]c3ccc(Cn4cncn4)cc23)C1`, the IC50 (commonly the concentration that inhibits the measured activity by half) was 0.7 nM in [1] and 87 nM in experiment [2]. Moreover, in experiment [3], the EC50 (commonly the concentration giving half of the maximal effect) came out at 4.5 nM.
In the case of `c1ccc(COC[C@@H]2CCN(CCCc3c[nH]c4ccc(-n5cnnc5)cc34)C2)cc1`, the figures for the IC50 in [1] and in [2] were 2.1 nM and 33 nM, respectively.
Regarding `c1ccc(CNC[C@@H]2CCN(CCc3c[nH]c4ccc(-n5cnnc5)cc34)C2)cc1`, in experiment [4], the IC50 was 5.4 nM. The compound also returned a Plasma concentration in the experiment on Rattus norvegicus [5] of less than 5 ng/mL. In [3], the midpoint of the response, the EC50, lay at 0.8 nM.
As for `c1ccc(COC[C@@H]2CCCN2CCc2c[nH]c3ccc(-n4cnnc4)cc23)cc1`, the IC50 in experiment [1] is 0.81 nM; in [2], 2.7 nM.
`c1ccc(COC[C@H]2CCCN2CCc2c[nH]c3ccc(-n4cnnc4)cc23)cc1`: the values for the IC50 in experiment [1] and in experiment [2] were 95 nM and 575 nM, respectively.
`CC(=O)N(Cc1ccccc1)C[C@@H]1CCN(CCc2c[nH]c3ccc(-n4cnnc4)cc23)C1`: the IC50 in [1] was 1.1 nM; in experiment [2], 11 nM.
Take `O[C@@H]1CCN(CCc2c[nH]c3ccc(-n4cnnc4)cc23)C1`: the IC50 in experiment [1] is 9 nM; in experiment [2], 93 nM. Besides, the EC50 in experiment [3] turned out to be 7.8 nM.
In turn, `CN(Cc1ccccc1)C[C@@H]1CCN(CCc2c[nH]c3ccc(-n4cnnc4)cc23)C1` came in with an IC50 in experiment [2] of 32 nM. In [3], the EC50 came to 1.5 nM.
In experiment [2], `CN(C)CCc1c[nH]c2ccc(-n3cnnc3)cc12` registered an IC50 of 1.3 nM. Moreover, a half-maximal effect in [3] (EC50) was put at 0.4 nM.
`c1cc(CNC[C@@H]2CCN(CCc3c[nH]c4ccc(-n5cnnc5)cc34)C2)co1`: the figures for the IC50 in experiment [1] and in experiment [2] were 0.45 nM and 12 nM, respectively. This compound had an EC50 in experiment [3] of 1.3 nM.
On to `CN(Cc1ccccc1)C[C@@H]1CCCN1CCc1c[nH]c2ccc(-n3cnnc3)cc12`, for which the IC50 in [1] came to 0.8 nM; in experiment [2], 15 nM. In experiment [3], this compound registered an EC50 of 3 nM.
With `c1ccc(CNC[C@@H]2CCN(CCc3c[nH]c4ccc(-n5cnnc5)cc34)C2)nc1`, the IC50 in experiment [1] is 3.6 nM; in experiment [2], 48 nM.
`CC(C)(NC[C@@H]1CCN(CCc2c[nH]c3ccc(-n4cnnc4)cc23)C1)c1ccccc1`: the IC50 in [1] was found to be 1 nM; in experiment [2] it was 39 nM. In experiment [3], this compound yielded an EC50 of 0.3 nM.
For `C[C@@H](NC[C@@H]1CCN(CCc2c[nH]c3ccc(-n4cnnc4)cc23)C1)c1ccccc1`, in that order: 0.72 nM, 74 nM and 2.1 nM.
For `c1ccc(CCNC[C@@H]2CCN(CCc3c[nH]c4ccc(-n5cnnc5)cc34)C2)cc1`, in that order: 2.6 nM, 125 nM and 6.2 nM.
The compound `CN(Cc1ccccc1)[C@@H]1CCN(CCc2c[nH]c3ccc(-n4cnnc4)cc23)C1` had an IC50 in experiment [1] of 37 nM.
As to `CNS(=O)(=O)Cc1ccc2[nH]cc(CCN3CC[C@@H](CNCc4ccccc4)C3)c2c1`, the IC50 in experiment [1] was 1.1 nM; in experiment [2] it was 62 nM; in experiment [4], 41 nM; in [6] it was 5800 nM; in experiment [7], 62 nM; in experiment [8] it was 1.1 nM. This compound came in with an EC50 in experiment [3] of 3.5 nM.
In the case of `O=C1N[C@@H](Cc2ccc3[nH]cc(CCN4CC[C@@H](CNCc5ccccc5)C4)c3c2)CO1`, the IC50 is 0.35 nM in [1]; 49 nM in [2]; 17 nM in experiment [4]; 3000 nM in [6]; 49 nM in [7]; 0.35 nM in experiment [8]. This compound also had an EC50 in [3] of 1.7 nM. In addition, the Plasma concentration with Rattus norvegicus [9] is < 2 ng/mL and 4 ng/mL.
Consider `C[C@H](NC[C@@H]1CCN(CCc2c[nH]c3ccc(-n4cnnc4)cc23)C1)c1ccccc1`, for which the IC50 in experiment [1] is 0.45 nM; in experiment [2], 41 nM. The EC50 in experiment [3] is 0.63 nM.
`CN(Cc1ccccc1)C[C@@H]1CCN(CCc2c[nH]c3ccc(Cn4cncn4)cc23)C1`: the figures for the IC50 in [1] and in [2] were 7.7 nM and 575 nM, respectively. The Plasma concentration in the experiment on Rattus norvegicus [5] was 39 ng/mL and 114 ng/mL. Further, in experiment [3], the concentration giving a half-maximal response (EC50) stood at 11 nM.
Regarding `c1cncc(CNC[C@@H]2CCN(CCc3c[nH]c4ccc(-n5cnnc5)cc34)C2)c1`, the values for the IC50 in [1] and in [2] were 3.8 nM and 62 nM, respectively.
Turning to `c1ccc(CNC[C@H]2CCN(CCc3c[nH]c4ccc(-n5cnnc5)cc34)C2)cc1`, in [2], the IC50 came to 47 nM.
For `c1ccc(CO[C@H]2CCN(CCc3c[nH]c4ccc(-n5cnnc5)cc34)C2)cc1`, the results for the IC50 in experiment [1] and in experiment [2] were 20 nM and 275 nM, respectively. Besides, in [3], the response was half-maximal at 31 nM (EC50).
As to `c1cc(CNC[C@@H]2CCN(CCc3c[nH]c4ccc(-n5cnnc5)cc34)C2)ccn1`, the IC50 in experiment [1] is 8.5 nM; in [2] it was 110 nM. The compound further came in with an EC50 in experiment [3] of 9.5 nM.
For `C=CCNC[C@@H]1CCN(CCc2c[nH]c3ccc(-n4cnnc4)cc23)C1`, the IC50 amounted to 17 nM in experiment [1] and 325 nM in experiment [2].
With `C[C@H](NC[C@@H]1CCN(CCc2c[nH]c3ccc(C[C@H]4COC(=O)N4)cc23)C1)c1ccccc1`, the IC50 came to 0.3 nM in experiment [1]; 49 nM in [2]; 8.7 nM in [4]; 2200 nM in [6]; 50 nM in experiment [7]; 0.3 nM in experiment [8]. In experiment [3], this compound registered an EC50 of 0.5 nM.
Regarding `CN(Cc1ccccc1)C[C@@H]1CCN(CCCc2c[nH]c3ccc(-n4cnnc4)cc23)C1`, the IC50 in experiment [1] stood at 4.2 nM; in experiment [2], 59 nM.
Turning to `c1coc(CNC[C@@H]2CCN(CCc3c[nH]c4ccc(-n5cnnc5)cc34)C2)c1`, the IC50 was 1.5 nM in experiment [1] and 20 nM in experiment [2]. This compound gave an EC50 in experiment [3] of 2.8 nM.
With `c1ccc(CNC[C@@H]2CCN(CCc3c[nH]c4ccc(Cn5cncn5)cc34)C2)cc1`, the results for the IC50 in experiment [1] and in experiment [2] were 3.2 nM and 260 nM, respectively. In addition, the Plasma concentration in the experiment on Rattus norvegicus [5] is < 25 ng/mL and 55 ng/mL. For the same compound, the 50% effective concentration (EC50) in experiment [3] was determined as 4.9 nM.
Turning to `c1cc2[nH]cc(CCN3CCCC3)c2cc1-n1cnnc1`, the IC50 in experiment [1] turned out to be 3.1 nM; in experiment [2] it was 28 nM. This compound also gave an EC50 in experiment [3] of 2.3 nM.
With `c1cc2[nH]cc(CCN3CCC3)c2cc1-n1cnnc1`, the IC50 in experiment [1] is 1.1 nM; in experiment [2], 4.4 nM.
Consider `CC(=O)Nc1ccc(CNC[C@@H]2CCN(CCc3c[nH]c4ccc(-n5cnnc5)cc34)C2)cc1`, for which the IC50 is 12 nM in experiment [1] and 165 nM in experiment [2]. Moreover, the EC50 in experiment [3] was found to be 10 nM.
On to `CN(Cc1ccccc1)C[C@@H]1CCN(CCc2c[nH]c3ccc(C[C@H]4COC(=O)N4C)cc23)C1`, for which the results for the IC50 in [1] and in experiment [2] were 1.7 nM and 69 nM, respectively. The EC50 in [3] came to 3.2 nM.
Take `C[C@H](NC[C@@H]1CCN(CCc2c[nH]c3ccc(Cn4cncn4)cc23)C1)c1ccccc1`: the figures for the IC50 in [1] and in experiment [2] were 2.5 nM and 305 nM, respectively. The compound further yielded an EC50 in [3] of 3 nM.
For `c1ccc(COC[C@@H]2CCN(CCc3c[nH]c4ccc(-n5cnnc5)cc34)C2)cc1`, in [2], the IC50 stood at 85 nM. That is a double-digit nanomolar value.
Take `c1ccc(NC[C@@H]2CCN(CCc3c[nH]c4ccc(-n5cnnc5)cc34)C2)cc1`: the IC50 in experiment [1] came out at 9.1 nM; in experiment [2], 87 nM.
In the case of `OC[C@@H]1CCN(CCc2c[nH]c3ccc(-n4cnnc4)cc23)C1`, the IC50 stood at 26 nM in [1] and 93 nM in [2].
